Here are results for 14 compounds from ChEMBL document CHEMBL5329149, “Identification of macrocyclic peptides which activate bacterial cylindrical proteases” (RSC Med Chem, 2023).

For test [1], the target named is ATP-dependent Clp protease proteolytic subunit (Escherichia coli (strain K12)) (UniProt P0A6G7). Description: Activation of Escherichia coli ClpP assessed as increase in fluorescence intensity using beta-casein/FITC casein as substrate at 200 uM incubated for 24 hrs. An outline of the steps:
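E. coli ClpP (0.5 µM, His-tagged, expressed in E. coli C41(DE3)) with FITC-casein (1.8 µM) plus bovine beta-casein (4.8 µM), final concentrations. Ligands at 200 µM in 100 mM Tris-HCl pH 7.6, 100 mM KCl, 24 h at 37 °C. Fluorescence read at ex 483/em 530 nm, mean of DMSO wells subtracted. Run in parallel without ClpP to exclude false positives. Duplicates, ≥2 independent experiments, mean ± SD.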

Test [2] concerns the target T1, ATP-dependent Clp protease proteolytic subunit (Staphylococcus aureus (strain NCTC 8325)) (UniProt Q2G036).
T1 sequence (whole entry): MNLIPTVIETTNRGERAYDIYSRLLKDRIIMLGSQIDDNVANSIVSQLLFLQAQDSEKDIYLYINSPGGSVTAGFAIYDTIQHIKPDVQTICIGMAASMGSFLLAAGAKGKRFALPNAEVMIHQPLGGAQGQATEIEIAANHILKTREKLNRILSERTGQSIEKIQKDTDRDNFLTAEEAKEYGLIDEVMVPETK
Nature of the test: Activation of Staphylococcus aureus ClpP assessed as beta-casein digestion using beta-casein/FITC casein as substrate at 200 uM incubated for 24 hrs. As to conditions: filed as activator. An outline of the steps:
(§1)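 Purified ClpP (1.0 µM, final) was incubated with bovine beta-casein (5.0 µM or 3 µM) and ligand at 37 °C, in 100 mM Tris-HCl pH 7.6 with 100 mM KCl or 100 mM HEPES pH 7 with 150 mM NaCl. Timed aliquots were quenched in SDS loading buffer at 90 °C for 5 min, run on SDS-PAGE, stained with Coomassie and quantified by densitometry. ≥3 independent experiments.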

The target in test [3] is T1, ATP-dependent Clp protease proteolytic subunit (Staphylococcus aureus (strain NCTC 8325)). Nature of the test: Induction of tetra-decameric form of Staphylococcus aureus ClpP stabilization in Tris-HCl. An outline of the steps:
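S. aureus ClpP (1 mg/mL) incubated overnight at 32 °C with or without ligands (200 µM, DMSO as blank) in destabilizing buffer (100 mM Tris-HCl pH 7.6, 100 mM KCl). Oligomeric state then analysed by gel filtration on a pre-equilibrated Superdex 200 Increase 10/300 column, tetradecamer versus heptamer.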

Test [4] has the same target. Description: Activation of Staphylococcus aureus ClpP assessed as FtsZ digestion at 200 uM incubated for 24 hrs by densitometric analysis. To be noted: filed as activator. An outline of the steps:
(§2)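 Strep-tagged S. aureus ClpP (1.0 µM, expressed in ClpP-deficient E. coli SG1146a) digesting S. aureus FtsZ (4.0 µM, final) with ligand at 37 °C, under the same conditions as the beta-casein assay. Timed aliquots were quenched with SDS loading buffer and heated, then resolved by SDS-PAGE, Coomassie-stained and quantified by densitometry. ≥3 independent experiments.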

Test [5] has as its target ATP-dependent Clp protease proteolytic subunit (Escherichia coli (strain K12)) (UniProt P0A6G7). Description: Activation of Escherichia coli ClpP assessed as beta-casein digestion using beta-casein/FITC casein as substrate at 200 uM incubated for 24 hrs by SDS-PAGE analysis. To be noted: filed as activator. A digest of the protocol: as §1
Test [6] has as its target T2, ATP-dependent Clp protease proteolytic subunit (Staphylococcus aureus (strain NCTC 8325), UniProt Q2G036).
T2 sequence (Q2G036 whole entry): T1 sequence (whole entry)
Nature of the test: Activation of Staphylococcus aureus ClpP assessed as beta-casein digestion using beta-casein/FITC casein as substrate incubated for 24 hrs.

Test [7] addresses T1, ATP-dependent Clp protease proteolytic subunit (Staphylococcus aureus (strain NCTC 8325)). Description: Activation of Staphylococcus aureus ClpP assessed as FtsZ digestion at 10 uM incubated for 24 hrs by densitometric analysis. To be noted: filed as activator. A digest of the protocol: as §2
Test [8] shares this target. Description: Activation of Staphylococcus aureus ClpP assessed as beta-casein digestion using beta-casein/FITC casein as substrate at 10 uM incubated for 24 hrs. As to conditions: filed as activator. A digest of the protocol:
as §1

Calls of active or inactive are those of the source. The calls are words filed in the database; no cut-off is given here. Starred links: 1 amine or outer side, 2 acyl side, 3 side chain; linkers in the order of their positions; H or OH if unused. Positions of bridges follow the written chain, without caps; N, C: chain ends. Non-standard residues stand in square brackets, D forms with d. Residues, ends and D or L forms follow the SMILES beside them. *: point of attachment. Phe(3,5-F2) = N[C@@H](Cc1cc(F)cc(F)c1)C(=O)O; X1 = CN(CC(=O)O)c1nc(CC[*:1])cc(CC[*:2])n1; CH2COCH2 = O=C(C[*:1])C[*:2]; Cam = NC(=O)C*

ATP-dependent Clp protease proteolytic subunit (Escherichia coli (strain K12)), sequence (P0A6G7 whole entry): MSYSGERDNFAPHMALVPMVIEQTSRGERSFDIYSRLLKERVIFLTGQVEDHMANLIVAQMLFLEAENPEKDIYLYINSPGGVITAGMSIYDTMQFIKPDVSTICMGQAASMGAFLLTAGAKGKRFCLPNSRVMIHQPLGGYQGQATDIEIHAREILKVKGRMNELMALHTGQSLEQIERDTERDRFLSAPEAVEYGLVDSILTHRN

With `CC[C@H](C)[C@H](NC(=O)CNC(=O)[C@H](CSCC(N)=O)NC(C)=O)C(=O)NCC(=O)N[C@@H](Cc1ccccc1)C(=O)NCC(=O)N[C@@H](CSCC(N)=O)C(N)=O` (Ac-C(Cam)GIGFGC(Cam)-NH2), the outcome in test [1] was inactive.

As for `CCCC/C=C/C(=O)N[C@@H](Cc1cc(F)cc(F)c1)C(=O)OC`, the outcome in test [2], in test [3] and in test [4] was Active.

In the case of `CC[C@H](C)[C@@H]1NC(=O)CNC(=O)[C@@H](NC(C)=O)CSCCc2cc(nc(N(C)CC(=O)O)n2)CCSC[C@@H](C(N)=O)NC(=O)CNC(=O)[C@H](Cc2cc(F)cc(F)c2)NC(=O)CNC1=O` (Ac-CGIG[Phe(3,5-F2)]GC-NH2; linker 1-7 via X1), the outcome in test [1] was inactive.

Turning to `CC[C@H](C)[C@@H]1NC(=O)CNC(=O)[C@H](NC(C)=O)CSCC(=O)CSC[C@@H](C(N)=O)NC(=O)CNC(=O)[C@H](C)NC(=O)CNC1=O`, the result in test [1] was inactive.

As to `CC[C@H](C)[C@@H]1NC(=O)CNC(=O)[C@@H](NC(C)=O)CSCC(=O)CSC[C@@H](C(N)=O)NC(=O)CNC(=O)[C@H](Cc2cc(F)cc(F)c2)NC(=O)CNC1=O` (Ac-CGIG[Phe(3,5-F2)]GC-NH2; linker 1-7 via CH2COCH2), the result in test [5], in test [2], in test [1] (filed as activator) and in test [4] was Active. Moreover, in test [6], the EC50 amounted to 41 µM.

For the compound `CC[C@H](C)[C@H](NC(=O)CNC(=O)[C@H](CSCC(N)=O)NC(C)=O)C(=O)NCC(=O)N[C@@H](Cc1ccccc1)C(=O)NCC(=O)N[C@@H](C)C(=O)N[C@H](C(=O)N[C@@H](CSCC(N)=O)C(N)=O)[C@@H](C)O` (Ac-C(Cam)GIGFGATC(Cam)-NH2), the result in test [1] was inactive.

As to `CC[C@H](C)[C@H](NC(=O)CNC(=O)[C@H](CSCC(N)=O)NC(C)=O)C(=O)NCC(=O)N[C@@H](Cc1ccccc1)C(=O)NCC(=O)N[C@@H](C)C(=O)N[C@@H](CSCC(N)=O)C(N)=O` (Ac-C(Cam)GIGFGAC(Cam)-NH2), the result in test [1] was inactive.

`CC[C@H](C)[C@@H]1NC(=O)CNC(=O)[C@@H](NC(C)=O)CSCC(=O)CSC[C@@H](C(N)=O)NC(=O)CNC(=O)[C@H](Cc2ccccc2)NC(=O)CNC1=O`: the outcome in test [5], in test [2] and in test [4] was Active.

For `CC[C@H](C)[C@H](NC(=O)[C@H](CSCC(N)=O)NC(C)=O)C(=O)NCC(=O)N[C@@H](Cc1ccccc1)C(=O)NCC(=O)N[C@@H](C)C(=O)N[C@H](C(=O)N[C@@H](CSCC(N)=O)C(N)=O)[C@@H](C)O` (Ac-C(Cam)IGFGATC(Cam)-NH2), the outcome in test [1] was inactive.

As for `CC[C@H](C)[C@@H]1NC(=O)CNC(=O)[C@@H](NC(C)=O)CSCC(=O)CSC[C@@H](C(N)=O)NC(=O)CNC(=O)[C@@H](Cc2ccccc2)NC(=O)CNC1=O`, in test [1], the outcome was inactive.

In the case of `CC[C@H](C)[C@H](NC(=O)[C@H](CSCC(N)=O)NC(C)=O)C(=O)NCC(=O)N[C@@H](Cc1ccccc1)C(=O)NCC(=O)N[C@@H](CSCC(N)=O)C(N)=O` (Ac-C(Cam)IGFGC(Cam)-NH2), the outcome in test [1] was inactive.

As to `CC[C@H](C)[C@H](NC(=O)[C@H](CSCC(N)=O)NC(C)=O)C(=O)NCC(=O)N[C@@H](Cc1ccccc1)C(=O)NCC(=O)N[C@@H](C)C(=O)N[C@@H](CSCC(N)=O)C(N)=O` (Ac-C(Cam)IGFGAC(Cam)-NH2), in test [1], the outcome was inactive.

`C[C@@H]1C[C@H]2C(=O)OC[C@H](NC(=O)[C@H](Cc3cc(F)cc(F)c3)NC(=O)CCC3CCCCC3)C(=O)N3CCC[C@H]3C(=O)N3CCCC[C@H]3C(=O)N[C@@H](C)C(=O)N2C1`: the outcome in test [7], in test [8] and in test [3] was Active.

For `CC[C@H](C)[C@H](NC(=O)CNC(=O)[C@H](CSCC(N)=O)NC(C)=O)C(=O)NCC(=O)N[C@@H](Cc1cc(F)cc(F)c1)C(=O)NCC(=O)N[C@@H](CSCC(N)=O)C(N)=O` (Ac-C(Cam)GIG[Phe(3,5-F2)]GC(Cam)-NH2), the result in test [1] was inactive.
